In ChEMBL document CHEMBL4396881, “Improved Th17 Selectivity of α-Galactosylceramide via Noncovalent Interactions with Diether Moiety” (ACS Med Chem Lett, 2019):
The source made the active and inactive calls.

Assays:
Format in all cases: functional
[1] = species: Mus musculus; assay: Stimulation of cytokine secretion in C57BL/6 mouse HMNCs assessed as increase in IL-17 secretion measured after 72 hrs by ELISA
[2] = species: Mus musculus; assay: Stimulation of cytokine secretion in C57BL/6 mouse HMNCs assessed as increase in IFN gamma secretion at 25 nM measured after 72 hrs by ELISA
[3] = species: Mus musculus; assay: Stimulation of cytokine secretion in C57BL/6 mouse HMNCs assessed as increase in IL-2 secretion at 25 nM measured after 24 hrs by ELISA
Procedure, shortened: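 Mouse hepatic mononuclear cells were exposed to the α-GalCer analogues. IL-2 secretion was read 24 h after treatment. Results were expressed as relative activity, mean ± SEM, from n = 3 biological replicates.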

[4] = species: Mus musculus; assay: Stimulation of cytokine secretion in C57BL/6 mouse HMNCs assessed as increase in IL-17 secretion at 25 nM measured after 72 hrs by ELISA
[5] = species: Mus musculus; assay: Stimulation of cytokine secretion in C57BL/6 mouse HMNCs assessed as increase in IL-4 secretion at 25 nM measured after 72 hrs by ELISA
[6] = species: Mus musculus; assay: Antiinflammatory activity in C57BL/6 mouse HMNCs assessed as reduction in IL-17 secretion at 5 to 125 nM
[7] = species: Mus musculus; assay: Stimulation of cytokine secretion in C57BL/6 mouse HMNCs assessed as increase in IL-17 secretion at 5 to 125 nM measured after 72 hrs by ELISA

Measured: Activity

CCCCCCCCCCCCCC[C@@H](O)[C@@H](O)[C@H](CO[C@H]1O[C@H](CO)[C@H](O)[C@H](O)[C@H]1O)NC(=O)CCCCCCCCCCCCOCCCCCCCCCOCC
active: [1] Dose-dependent effect | [2] | [3] | [4] | [5]

CCCCCCCCCCCCCC[C@@H](O)[C@@H](O)[C@H](CO[C@H]1O[C@H](CO)[C@H](O)[C@H](O)[C@H]1O)NC(=O)CCCCCCCCCCCCCCCCOCCCCCOCC
active: [2] | [3] | [4] | [5]

CCCCCCCCCCCCCC[C@@H](O)[C@@H](O)[C@H](CO[C@H]1O[C@H](CO)[C@H](O)[C@H](O)[C@H]1O)NC(=O)CCCCCCCCCCCCCCOCCCCCCCOCC
active: [2] | [3] | [4] | [5]

CCCCCCCCCCCCCC[C@@H](O)[C@@H](O)[C@H](CO[C@H]1O[C@H](CO)[C@H](O)[C@H](O)[C@H]1O)NC(=O)CCCCCCCCCCCOCCCCCCCCCOCCC
active: [2] | [3] | [4] | [5]

CCCCCCCCCCCCCC[C@@H](O)[C@@H](O)[C@H](CO[C@H]1O[C@H](CO)[C@H](O)[C@H](O)[C@H]1O)NC(=O)CCCCCCCCCCCCCCCCOCCCCOCCC
not listed: [1]
active: all other assays above

CCCCCCCCCCCCCC[C@@H](O)[C@@H](O)[C@H](CO[C@H]1O[C@H](CO)[C@H](O)[C@H](O)[C@H]1O)NC(=O)CCCCCCCCCCCOCCCCCCCCCCOCC
active: [1] Dose-dependent effect | [2] | [3] | [4] | [5]

CCCCCCCCCCCCCC[C@@H](O)[C@@H](O)[C@H](CO[C@H]1O[C@H](CO)[C@H](O)[C@H](O)[C@H]1O)NC(=O)CCCCCCCCCCCCCCOCCCCCCOCCC
active: [2] | [3] | [4] | [5]

CCCCCCCCCCCCCCCCCCCCCCCCCC(=O)N[C@@H](CO[C@H]1O[C@H](CO)[C@H](O)[C@H](O)[C@H]1O)[C@H](O)[C@H](O)CCCCCCCCCCCCCC
active: [2] | [5]

CCCCCCCCCCCCCC[C@@H](O)[C@@H](O)[C@H](CO[C@H]1O[C@H](CO)[C@H](O)[C@H](O)[C@H]1O)NC(=O)CCCCCCCCCCCCOCCCCCCCCOCCC
active: [2] | [3] | [4] | [5]
